Values after ≈ are worked out from the molar mass of the structure shown.
How the values were obtained:
[1] = system: Plasmodium falciparum; experiment: Antiplasmodial activity against Plasmodium falciparum 3D7 infected in human erythrocyte assessed as intraerythrocytic growth inhibition incubated for 72 hrs by DAPI-staining based imaging analysis; type: functional, organism-based; details: 3D7, 72 h
Summary of the method: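 P. falciparum 3D7 cultured in RPMI1640 with hypoxanthine, HEPES, 2.5 mg/mL AlbuMAX II and 5% human serum. Sorbitol-synchronized rings exposed 72 h at 37 °C under 5% CO2/5% O2, then DAPI-stained with saponin/Triton X-100 for 8 h in the dark. High-content imaging with spot detection. Duplicate points. Reference antimalarials run in each assay.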

[2] = Cytotoxicity against human HEK293 cells assessed as cell viability incubated for 72 hrs by Alamar blue assay; type: cell-based
Summary of the method: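 HEK293 cells handled with the same incubation, compound addition and timing as the 72 h parasite assay. Alamar Blue, diluted in growth medium, was incubated 4 h at 37 °C/5% CO2, then 20 h at room temperature before plate read.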

[3] = system: Plasmodium falciparum; experiment: Antimalarial activity against Plasmodium falciparum TM90C2b harbouring Pf-crt, Pf-mdrl,Pfd-hfr, Pf-cytbQ0 mutated loci assessed as inhibition of parasite growth incubated for […] by [3H]hypoxanthine incorporation assay based liquid scintillation counting method; type: functional, organism-based
Summary of the method: (§1)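 Drug-resistant laboratory P. falciparum strains were compared against the sensitive strain NF54. Growth inhibition was read by a modified [3H]hypoxanthine incorporation assay over 72 h. IC50 is the mean of two independent biological replicates. Chloroquine and artesunate served as controls.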

[4] = system: Plasmodium falciparum; experiment: Antimalarial activity against Plasmodium falciparum 7G8 harbouring Pf-crt, Pf-mdrl,Pf-dhfr, Pf-dhps mutated loci assessed as inhibition of parasite growth incubated for […] by [3H]hypoxanthine incorporation assay based liquid scintillation counting method; type: functional, organism-based; summary of the method: as §1
[5] = system: Plasmodium falciparum; experiment: Antimalarial activity against Plasmodium falciparum NF54 assessed as inhibition of parasite growth incubated for 72 hrs by [3H]hypoxanthine incorporation assay based liquid scintillation counting method
[6] = system: Plasmodium falciparum; experiment: Antimalarial activity against Plasmodium falciparum K1 harbouring Pf-crt, Pf-mdrl,Pf-dhfr, Pf-dhps mutated loci assessed as inhibition of parasite growth incubated for […] by [3H]hypoxanthine incorporation assay based liquid scintillation counting method; type: functional, organism-based; summary of the method: as §1
[7] = system: Plasmodium falciparum; experiment: Antimalarial activity against Plasmodium falciparum Cam3.1 harbouring Pf-crt, Pf-mdrl,Pf-dhfr, Pf-dhps, pf-kelch13 mutated loci assessed as inhibition of parasite growth incubated for […] by [3H]hypoxanthine incorporation assay based liquid scintillation counting method; type: functional, organism-based; summary of the method: as §1
[8] = system: Plasmodium falciparum; experiment: Antimalarial activity against Plasmodium falciparum Dd2 harbouring Pf-crt, Pf-mdrl,Pf-dhfr, Pf-dhps mutated loci assessed as inhibition of parasite growth incubated for […] by [3H]hypoxanthine incorporation assay based liquid scintillation counting method; type: functional, organism-based; summary of the method: as §1
[9] = Intrinsic clearance in human liver microsomes at […] by LC-MS/MS analysis; type: ADME, Microsome
Summary of the method: (§2)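 Liver microsomes (human, mouse or rat) at 0.4 mg/mL protein, 37 °C, with an NADPH-regenerating system. Compound at 0.25 or 0.5 μM. Acetonitrile/diazepam quench, LC-MS quantitation. CLint from the first-order degradation rate constant.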

[10] = Intrinsic clearance in rat liver microsomes at […] by LC-MS/MS analysis; type: ADME, Microsome; summary of the method: as §2
[11] = Kinetic solubility of the compound in pH 6.5 phosphate buffer by nephelometry; type: physicochemical; details: read-out: Kinetic_solubility
Summary of the method: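 DMSO stock spiked into pH 6.5 phosphate buffer (1% DMSO final). After 30 min, solubility range estimated by nephelometry.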

[12] = Apparent permeability of the compound from apical to basolateral side in human Caco-2 cells at 20 uM measured after 120 mins by LC-MS analysis; type: ADME, cell-based
Summary of the method: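 Caco-2 monolayers, apical-to-basolateral direction, in pH 7.4 HBSS with 20 mM HEPES on both sides. Donor at nominal 20 μM, 0.1% DMSO final. Flux followed over 120 min. Quantified by LC-MS with mass balance to derive Papp.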

[13] = Intrinsic clearance in mouse liver microsomes at […] by LC-MS/MS analysis; type: ADME, Microsome; summary of the method: as §2

Row | SMILES | IC50 [1] [µM] | CC50 at 72 h [2] [µM] | further results
1 | Cc1cc(CNC(=O)c2nc3ccc(F)c(OCCc4ccc(C(=O)O)cc4)c3c(=O)[nH]2)ccc1F | 0.59 | > 20 | –
2 | CCc1cccc(CNC(=O)c2nc3cc(COCc4ccc(C(=O)O)cc4)ccc3c(=O)[nH]2)c1 | > 20 | > 20 | –
3 | C[C@H]1[C@H](OC(=O)CCC(=O)O)O[C@@H]2O[C@@]3(C)CC[C@H]4[C@H](C)CC[C@@H]1[C@@]24OO3 [ARTESUNATE] | 0.0006 | – | IC50 [3]: 0.002 µM; IC50 [4]: 0.003 µM; IC50 [5]: 0.006 µM; IC50 [6]: 0.004 µM; IC50 [7]: 0.004 µM; IC50 [8]: 0.006 µM
4 | COc1cccc(CNC(=O)c2nc3cccc(COCc4ccc(C(=O)O)cc4)c3c(=O)[nH]2)c1 | 0.18 | > 20 | –
5 | CCc1cccc(CNC(=O)c2nc3ccc(Br)c(COCc4ccc(C(=O)O)cc4)c3c(=O)[nH]2)c1 | > 20 | > 20 | –
6 | CCc1ccc(CNC(=O)c2nc3cccc(COCc4ccc(C(=O)O)cc4)c3c(=O)[nH]2)cc1 | 0.073 | > 20 | –
7 | O=C(O)c1ccc(COCc2cccc3nc(C(=O)NCc4cccc(C(F)(F)F)c4)[nH]c(=O)c23)cc1 | 0.41 | > 20 | CLH [9]: 7 uL/ml.millig; CLH [10]: 42 uL/ml.millig
8 | COc1cccc(CNC(=O)c2nc3ccc(F)c(OCCc4ccc(C(=O)O)cc4)c3c(=O)[nH]2)c1 | 2.38 | > 20 | –
9 | O=C(O)c1ccc(COCc2cccc3nc(C(=O)NCc4ccccc4)[nH]c(=O)c23)cc1 | 0.28 | > 20 | –
10 | CCc1cccc(CN(C)C(=O)c2nc3ccc(F)c(OCCc4ccc(C(=O)O)cc4)c3c(=O)[nH]2)c1 | > 20 | > 20 | –
11 | CCc1cccc(NC(=O)c2nc3ccc(F)c(OCCc4ccc(C(=O)O)cc4)c3c(=O)[nH]2)c1 | 3.19 | > 20 | –
12 | CCc1cccc(CNC(=O)c2nc3c(COCc4ccc(C(=O)O)cc4)cccc3c(=O)[nH]2)c1 | > 20 | > 20 | –
13 | CCc1cccc(CNC(=O)c2nc3cccc(COc4ccc(C(=O)O)cc4)c3c(=O)[nH]2)c1 | > 20 | > 20 | –
14 | CCc1cccc(CNC(=O)c2nc3ccc(OC)c(COCc4ccc(C(=O)O)cc4)c3c(=O)[nH]2)c1 | > 20 | > 20 | –
15 | COc1cccc(CNC(=O)c2nc3ccc(F)c(OCCc4ccc(N)cc4)c3c(=O)[nH]2)c1 | > 20 | > 20 | –
16 | CCN(CC)CCCC(C)Nc1ccnc2cc(Cl)ccc12 (stereo not drawn) [CHLOROQUINE] | – | – | IC50 [3]: 0.067 µM; IC50 [7]: 0.16 µM; IC50 [8]: 0.01 µM
17 | CCc1cncc(CNC(=O)c2nc3cccc(COCc4ccc(C(=O)O)cc4)c3c(=O)[nH]2)c1 | 0.55 | > 20 | CLH [9]: 13 uL/ml.millig; CLH [10]: 78 uL/ml.millig; solubility kinetic [11]: 1.6 µg/mL (≈ 3.39 µM)
18 | CCc1cccc(CNC(=O)c2nc3ccc(Cl)c(COCc4ccc(C(=O)O)cc4)c3c(=O)[nH]2)c1 | > 20 | > 20 | –
19 | CCc1cccc(CNC(=O)c2nc3cccc(COCc4cccc(C(=O)O)c4)c3c(=O)[nH]2)c1 | 1.58 | > 20 | –
20 | CCc1cccc(CNC(=O)c2nc3cccc(COc4ccc(CC(=O)O)cc4)c3c(=O)[nH]2)c1 | > 20 | > 20 | –
21 | CCc1cccc(CNC(=O)c2nc3ccc(F)c(OCCc4ccc(C(N)=O)cc4)c3c(=O)[nH]2)c1 | > 20 | > 20 | –
22 | CCc1ccc(CNC(=O)c2nc3ccc(F)c(OCCc4ccc(C(=O)O)cc4)c3c(=O)[nH]2)cc1 | 1.16 | > 20 | –
23 | CC(C)c1cccc(CNC(=O)c2nc3ccc(F)c(OCCc4ccc(C(=O)O)cc4)c3c(=O)[nH]2)c1 | 1.16 | > 20 | –

Row | SMILES | IC50 [1] [µM] | CC50 at 72 h [2] [µM] | further results
24 | CCc1cccc(CNC(=O)c2nc3c(OC)ccc(COCc4ccc(C(=O)O)cc4)c3c(=O)[nH]2)c1 | 1.89 | > 20 | –
25 | CCc1cccc(CNC(=O)c2nc3ccc(F)c(OCCc4ccc(C(=O)O)cc4)c3c(=O)[nH]2)c1 | 0.42 | > 20 | Papp A→B at 2 h, 20 µM [12]: 44 ×10⁻⁶ cm/s; CLH [10]: 485 uL/ml.millig; CLH [13]: 69 uL/ml.millig; solubility kinetic [11]: 12.5 µg/mL (≈ 25.5 µM)
26 | COc1cc(CNC(=O)c2nc3ccc(F)c(OCCc4ccc(C(=O)O)cc4)c3c(=O)[nH]2)ccc1F | 1.9 | > 20 | –
27 | CCc1cccc(CNC(=O)c2nc3ccc(F)c(COc4ccc(C(=O)O)cc4)c3c(=O)[nH]2)c1 | 6.97 | > 20 | –
28 | CCc1cccc(C(C)NC(=O)c2nc3cccc(COCc4ccc(C(=O)O)cc4)c3c(=O)[nH]2)c1 (stereo not drawn) | 5.94 | > 20 | –
29 | CCc1cccc(CNC(=O)c2nc3c(F)ccc(COCc4ccc(C(=O)O)cc4)c3c(=O)[nH]2)c1 | 0.054 | > 20 | –
30 | O=C(O)c1ccc(CCOc2c(F)ccc3nc(C(=O)NCc4ccccc4)[nH]c(=O)c23)cc1 | 3.67 | > 20 | Papp A→B at 2 h, 20 µM [12]: 16 ×10⁻⁶ cm/s; CLH [9]: 7 uL/ml.millig; CLH [10]: 123 uL/ml.millig; CLH [13]: 12 uL/ml.millig; solubility kinetic [11]: 6.3 µg/mL (≈ 13.7 µM)
31 | CCc1cccc(CNC(=O)c2nc3cccc(CN(C)Cc4ccc(C(=O)O)cc4)c3c(=O)[nH]2)c1 | 1.15 | > 20 | –
32 | CCc1cccc(C(C)NC(=O)c2nc3ccc(F)c(OCCc4ccc(C(=O)O)cc4)c3c(=O)[nH]2)c1 (stereo not drawn) | 5.13 | > 20 | –
33 | CCc1ccccc1CNC(=O)c1nc2ccc(F)c(OCCc3ccc(C(=O)O)cc3)c2c(=O)[nH]1 | > 20 | > 20 | –
34 | CCc1cccc(CNC(=O)c2nc3cccc(CSCc4ccc(C(=O)O)cc4)c3c(=O)[nH]2)c1 | 5.54 | > 20 | –
35 | O=C(O)c1ccc(CCOc2c(F)ccc3nc(C(=O)NCc4cccc(OCC5CC5)c4)[nH]c(=O)c23)cc1 | 1.67 | > 20 | –
36 | CCc1cccc(CNC(=O)c2nc3ccc(F)c(COCc4ccc(C(=O)O)cc4)c3c(=O)[nH]2)c1 | 4.46 | > 20 | –
37 | CCNC(=O)c1ccc(CCOc2c(F)ccc3nc(C(=O)NCc4cccc(CC)c4)[nH]c(=O)c23)cc1 | > 20 | > 20 | –
38 | CCc1cccc(CNC(=O)c2nc3c(Cl)ccc(COCc4ccc(C(=O)O)cc4)c3c(=O)[nH]2)c1 | 0.16 | > 20 | –
39 | CCc1cccc(CNC(=O)c2nc3ccc(F)c(COc4ccc(CC(=O)O)cc4)c3c(=O)[nH]2)c1 | > 20 | > 20 | –
40 | O=C(O)c1ccc(CCOc2c(F)ccc3nc(C(=O)NCc4cccc(C5CC5)c4)[nH]c(=O)c23)cc1 | 4.76 | > 20 | –
41 | CCc1ccnc(CNC(=O)c2nc3cccc(COCc4ccc(C(=O)O)cc4)c3c(=O)[nH]2)c1 | 0.89 | > 20 | –
42 | CCc1cccc(CNC(=O)c2nc3cccc(COCc4ccc(C(N)=O)cc4)c3c(=O)[nH]2)c1 | 0.31 | > 20 | CLH [9]: 83 uL/ml.millig; CLH [10]: 636 uL/ml.millig; solubility kinetic [11]: < 3.1 µg/mL
43 | CCc1cccc(CNC(=O)c2nc3ccc(COCc4ccc(C(=O)O)cc4)cc3c(=O)[nH]2)c1 | 1.62 | > 20 | –
44 | O=C(O)c1ccc(CCOc2c(F)ccc3nc(C(=O)NCC4CCCCC4)[nH]c(=O)c23)cc1 | > 20 | > 20 | Papp A→B at 2 h, 20 µM [12]: 32 ×10⁻⁶ cm/s; CLH [9]: 7 uL/ml.millig; CLH [10]: 740 uL/ml.millig; CLH [13]: 62 uL/ml.millig; solubility kinetic [11]: < 1.6 µg/mL
45 | COc1cccc(CNC(=O)c2nc3ccc(F)c(OCCc4ccccc4)c3c(=O)[nH]2)c1 | > 20 | > 20 | –

From ChEMBL document CHEMBL4828745, “Discovery and Structure-Activity Relationships of Quinazolinone-2-carboxamide Derivatives as Novel Orally Efficacious Antimalarials” (J Med Chem, 2021)
